The source made the active and inactive calls. The calls are words filed in the database; no cut-off is given here.

The text below walks through data of ChEMBL document CHEMBL3603779, “Identification and Optimization of Benzimidazole Sulfonamides as Orally Bioavailable Sphingosine 1-Phosphate Receptor 1 Antagonists with in Vivo Activity” (J Med Chem, 2015).

One data set concerns the target T1, Cytochrome P450 2B6 (Homo sapiens, UniProt P20813).
T1 sequence (P20813 whole entry): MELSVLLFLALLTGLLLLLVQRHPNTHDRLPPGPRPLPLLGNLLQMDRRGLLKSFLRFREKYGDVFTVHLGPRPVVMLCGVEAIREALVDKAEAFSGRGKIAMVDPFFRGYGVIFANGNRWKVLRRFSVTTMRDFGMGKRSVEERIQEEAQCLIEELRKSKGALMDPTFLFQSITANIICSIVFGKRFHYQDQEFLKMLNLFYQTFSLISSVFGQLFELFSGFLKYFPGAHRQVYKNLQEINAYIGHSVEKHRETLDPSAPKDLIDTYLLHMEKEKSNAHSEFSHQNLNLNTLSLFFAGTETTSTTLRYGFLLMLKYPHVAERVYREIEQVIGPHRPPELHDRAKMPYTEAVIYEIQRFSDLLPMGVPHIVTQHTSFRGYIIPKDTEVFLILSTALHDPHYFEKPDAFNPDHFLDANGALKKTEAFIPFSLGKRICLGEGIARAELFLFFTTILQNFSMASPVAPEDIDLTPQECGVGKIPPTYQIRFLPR
Kind of data set: Induction of CYP2B6 activation in human hepatocytes at 0.2 to 20 uM incubated for 48 hrs using bupropion substrate. Format: ADME, cell-based, Hepatocyte. The method, boiled down: (§1)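 Primary human hepatocytes seeded on collagen and cultured in collagen-Matrigel sandwich. On day 3 they are treated for 48 h with DMSO, test compound at varying concentrations, or reference inducer (3-methylcholanthrene for CYP1A2, phenobarbital for CYP2B6, rifampicin for CYP3A4/5). Probe substrates are then added (phenacetin, bupropion, testosterone) and marker metabolites quantified (acetaminophen, hydroxybupropion, 6-β-hydroxytestosterone).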

The target of the next data set is Cytochrome P450 3A4 (Homo sapiens, UniProt P08684). As to the kind of experiment: Induction of CYP3A4 activation in human hepatocytes at 0.2 to 20 uM incubated for 48 hrs using testosterone substrate. Format: ADME, cell-based, Hepatocyte. In a few lines:
as §1

A short description of data set [1]: Oral bioavailability in Han Wistar rat at 5 to 10 mg/kg by LC-MS/MS method. Format: ADME, organism-based. The settings on record: in vivo.
A short description of data set [2]: Intrinsic clearance in human liver microsomes pre-incubated at 37 degC for 5 mins before NADPH addition by LCMS/MS method. It counts as ADME. The settings on record: read-out: CLH.
The nature of data set [3]: Clearance in Han Wistar rat at 2 to 4 mg/kg, iv by LC-MS/MS method. Format: ADME, organism-based. The settings on record: in vivo.
The next data set deals with T2, Cytochrome P450 1A2 (Homo sapiens, UniProt P05177).
T2 sequence (P05177 whole entry): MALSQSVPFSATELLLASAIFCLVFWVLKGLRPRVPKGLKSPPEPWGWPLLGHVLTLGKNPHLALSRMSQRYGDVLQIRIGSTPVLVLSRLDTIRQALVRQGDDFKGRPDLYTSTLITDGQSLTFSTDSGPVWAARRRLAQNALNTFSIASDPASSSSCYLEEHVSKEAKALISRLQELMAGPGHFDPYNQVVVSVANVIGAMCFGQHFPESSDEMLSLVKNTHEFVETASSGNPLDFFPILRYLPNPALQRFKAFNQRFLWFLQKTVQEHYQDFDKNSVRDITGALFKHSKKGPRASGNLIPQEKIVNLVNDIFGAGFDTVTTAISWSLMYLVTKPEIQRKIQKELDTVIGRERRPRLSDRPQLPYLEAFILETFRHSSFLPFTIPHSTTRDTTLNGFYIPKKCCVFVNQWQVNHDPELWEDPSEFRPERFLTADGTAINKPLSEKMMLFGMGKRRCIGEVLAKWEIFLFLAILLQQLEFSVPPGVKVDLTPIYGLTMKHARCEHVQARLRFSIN
Kind of data set: Induction of CYP1A2 activation in human hepatocytes at 0.2 to 20 uM incubated for 48 hrs using phenacetin substrate. It counts as ADME, cell-based, Hepatocyte. The method, boiled down:
as §1

Data set [4] has as its target T3, Sphingosine 1-phosphate receptor 1 (Homo sapiens, UniProt P21453). Kind of data set: Antagonist activity against human S1P1 receptor expressed in human U2OS cells co-expressing GFP assessed as inhibition of S1P-induced receptor translocation. Format: cell-based. In a few lines:
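Cellular S1P1 translocation (internalization) assay with antagonist; EC50 reported as mean of at least three separate determinations ± standard deviation.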

Data set [5] deals with Sphingosine 1-phosphate receptor 1 (Mus musculus) (UniProt O08530). Kind of data set: Antagonist activity against mouse S1P1 receptor expressed in human U2OS cells co-expressing GFP assessed as inhibition of S1P-induced receptor translocation. It counts as cell-based.
Chain of Sphingosine 1-phosphate receptor 1 (Mus musculus) (O08530 whole entry): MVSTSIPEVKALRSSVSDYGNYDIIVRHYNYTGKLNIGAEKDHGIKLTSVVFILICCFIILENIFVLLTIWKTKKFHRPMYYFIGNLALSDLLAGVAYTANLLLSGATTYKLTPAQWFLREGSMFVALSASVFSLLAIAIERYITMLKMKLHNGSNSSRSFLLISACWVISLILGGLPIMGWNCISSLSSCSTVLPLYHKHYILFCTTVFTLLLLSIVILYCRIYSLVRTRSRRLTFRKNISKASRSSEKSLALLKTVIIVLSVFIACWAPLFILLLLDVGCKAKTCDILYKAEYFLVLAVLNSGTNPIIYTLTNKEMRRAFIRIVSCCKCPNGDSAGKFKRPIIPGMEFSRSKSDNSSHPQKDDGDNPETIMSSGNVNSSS
Data set [6] has as its target T4, Cytochrome P450 3A5 (Homo sapiens, UniProt P20815). As to the kind of experiment: Induction of CYP3A5 activation in human hepatocytes at 0.2 to 20 uM incubated for 48 hrs using testosterone substrate. It counts as ADME, cell-based, Hepatocyte. The method, boiled down: as §1
Data set [7] addresses T4, Cytochrome P450 3A5. As to the kind of experiment: Induction of CYP3A5 activation in human hepatocytes at 2 uM incubated for 48 hrs using testosterone substrate. Format: ADME, cell-based, Hepatocyte. In a few lines: as §1
Data set [8] concerns the target T3, Sphingosine 1-phosphate receptor 1. Kind of data set: Antagonist activity against S1P1 receptor (unknown origin) expressed in human U2OS cells co-expressing GFP assessed as right-ward shift of S1P-induced response. Format: cell-based. In a few lines: (§2)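 S1P concentration-response curves for receptor internalization run at a series of fixed antagonist concentrations, giving both curve shift and maximal internalization.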

Data set [9] has the same target. Kind of data set: Antagonist activity against S1P1 receptor (unknown origin) expressed in human U2OS cells co-expressing GFP assessed as reduction in maximal amount of S1P-induced receptor translocation. Format: cell-based. In a few lines: as §2
Data set [10] addresses Sphingosine 1-phosphate receptor 3 (Homo sapiens) (UniProt Q99500). Kind of data set: Antagonist activity against S1P3 receptor (unknown origin).

T3 sequence (P21453 whole entry): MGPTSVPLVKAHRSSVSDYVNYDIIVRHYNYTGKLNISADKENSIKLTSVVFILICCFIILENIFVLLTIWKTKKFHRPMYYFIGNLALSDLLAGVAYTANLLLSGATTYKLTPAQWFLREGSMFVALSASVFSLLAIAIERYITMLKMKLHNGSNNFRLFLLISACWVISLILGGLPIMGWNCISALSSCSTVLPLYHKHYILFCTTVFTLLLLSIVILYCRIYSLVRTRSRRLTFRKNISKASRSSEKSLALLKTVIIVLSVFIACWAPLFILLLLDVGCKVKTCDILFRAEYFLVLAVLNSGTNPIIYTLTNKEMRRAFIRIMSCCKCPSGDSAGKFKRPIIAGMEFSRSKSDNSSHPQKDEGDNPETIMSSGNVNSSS
T4 sequence (P20815 whole entry): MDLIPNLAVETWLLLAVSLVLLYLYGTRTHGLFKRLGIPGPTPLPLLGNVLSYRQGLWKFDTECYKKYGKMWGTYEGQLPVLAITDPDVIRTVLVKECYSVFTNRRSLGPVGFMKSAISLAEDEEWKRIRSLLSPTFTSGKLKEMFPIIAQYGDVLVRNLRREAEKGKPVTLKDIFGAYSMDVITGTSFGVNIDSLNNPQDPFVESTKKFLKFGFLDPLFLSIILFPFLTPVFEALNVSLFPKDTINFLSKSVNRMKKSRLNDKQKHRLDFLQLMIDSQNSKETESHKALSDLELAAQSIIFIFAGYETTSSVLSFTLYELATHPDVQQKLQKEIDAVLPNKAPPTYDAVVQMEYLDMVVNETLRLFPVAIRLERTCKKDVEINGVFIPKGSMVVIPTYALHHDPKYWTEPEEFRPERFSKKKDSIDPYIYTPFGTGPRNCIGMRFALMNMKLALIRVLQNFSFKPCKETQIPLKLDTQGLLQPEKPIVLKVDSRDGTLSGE
Chain of Cytochrome P450 3A4 (P08684 whole entry): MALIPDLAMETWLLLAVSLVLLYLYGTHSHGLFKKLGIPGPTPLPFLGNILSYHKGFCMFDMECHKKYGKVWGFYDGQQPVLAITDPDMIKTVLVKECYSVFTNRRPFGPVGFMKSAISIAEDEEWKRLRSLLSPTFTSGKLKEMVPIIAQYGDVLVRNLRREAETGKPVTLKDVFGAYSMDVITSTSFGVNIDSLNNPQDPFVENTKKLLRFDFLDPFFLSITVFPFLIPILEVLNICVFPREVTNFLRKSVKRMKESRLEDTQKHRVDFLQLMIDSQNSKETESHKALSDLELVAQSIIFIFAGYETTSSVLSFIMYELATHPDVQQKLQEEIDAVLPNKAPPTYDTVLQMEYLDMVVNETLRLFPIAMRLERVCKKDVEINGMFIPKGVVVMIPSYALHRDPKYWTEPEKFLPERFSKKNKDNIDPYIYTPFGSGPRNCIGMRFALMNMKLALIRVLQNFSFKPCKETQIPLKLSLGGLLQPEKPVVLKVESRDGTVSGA
Chain of Sphingosine 1-phosphate receptor 3 (Homo sapiens) (Q99500 whole entry): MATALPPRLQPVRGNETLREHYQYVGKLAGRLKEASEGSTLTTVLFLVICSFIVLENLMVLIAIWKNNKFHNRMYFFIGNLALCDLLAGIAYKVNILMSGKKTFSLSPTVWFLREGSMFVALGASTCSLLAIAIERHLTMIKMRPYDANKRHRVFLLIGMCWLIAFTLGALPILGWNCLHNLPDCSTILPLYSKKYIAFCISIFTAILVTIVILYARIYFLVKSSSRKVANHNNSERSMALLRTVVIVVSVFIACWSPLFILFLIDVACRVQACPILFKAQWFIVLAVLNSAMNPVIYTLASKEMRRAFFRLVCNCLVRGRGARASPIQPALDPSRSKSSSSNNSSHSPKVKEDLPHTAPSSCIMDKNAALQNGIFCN

Consider `CCn1c([C@@H](C)NS(=O)(=O)c2ccc(Cl)cc2)nc2ccc(C(F)(F)F)cc21`, for which the Activity entry at Cytochrome P450 2B6 is given as “Not Active”; on Cytochrome P450 3A4, “Dose-dependent effect”; at Cytochrome P450 1A2, “Not Active”; at Cytochrome P450 3A5 [6], “Dose-dependent effect”; at Cytochrome P450 3A5 [7], “Active”. For the same compound, the bioavailability in data set [1] is 43%. The microsomal CLint in data set [2] was greater than 100 µL/min/mg. Besides, the clearance in data set [3] was determined as 33 mL/min/kg. In data set [4], the EC50 came to 5 nM. Moreover, the inhibition entry in data set [5] is “Active”.
In data set [1], `CCn1c([C@@H](C)NS(=O)(=O)c2ccc(Cl)cc2)nc2ccccc21` displayed a bioavailability of 5%. Besides, the microsomal CLint in [2] was greater than 100 µL/min/mg. Besides, the inhibition result in data set [8] and in [9] was “Active” in each case. In addition, the 50% effective concentration (EC50) in [4] came out at 50 nM.
With `CCc1nnc([C@@H](C)NS(=O)(=O)c2ccc(Cl)cc2)n1CC`, the inhibition entry in [10] is “inactive”.
